The record followed here is ChEMBL document CHEMBL4680332, “Lead optimization of 2-hydroxymethyl imidazoles as non-hydroxamate LpxC inhibitors: Discovery of TP0586532” (Bioorg Med Chem, 2021).

The nature of data set [1]: Protein binding in ICR mouse serum at 1 ug/ml incubated for 4 hrs by LC-MS/MS analysis. The format is ADME, cell-free. The conditions noted are these: at 1 µg/mL, read-out: PB (converted). The method in brief:
(§1)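 Equilibrium dialysis at 1 µg/mL final in pooled male ICR mouse serum or human volunteer serum (no anticoagulant). Dialyzed against 50 mM sodium phosphate buffer at 37 °C for 4 h (5% CO2, MWCO 12000–14000). Compound on each side measured by LC-MS/MS; binding % = (Cs−Cb)/Cs×100.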

The nature of data set [2]: Free plasma concentration in Hartley guinea pig serum assessed as fraction unbound at 150 mg/kg, iv measured after 30 mins by LC-MS/MS analysis. The class given is ADME, organism-based, Cavia porcellus. The conditions noted are these: in vivo, 0.5 h. In short, it runs like this:
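Unbound plasma concentration at end of 30-min iv infusion in anesthetized guinea pigs: LC-MS/MS plasma C30min multiplied by fraction unbound, with plasma fu assumed equal to serum fu (equilibrium dialysis, 500 µg/mL in guinea pig serum).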

A short description of data set [3]: Cardiotoxicity in iv dosed Hartley guinea pig assessed as decrease in heart rate measured after 30 mins. The class given is toxicity, organism-based, Cavia porcellus. The conditions noted are these: in vivo, 0.5 h. In short, it runs like this: (§2)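 Guinea pigs (6–7 weeks) anesthetized with pentobarbital 60 mg/kg ip, then infused iv at 8 mg/kg/h; ventilated at 15 mL/kg, 60/min. Vehicle (11w/v% SBE-β-CD, pH4) or compound infused via jugular vein for 30 min. Carotid arterial pressure and ECG recorded; QT corrected by Bazett. Heart rate, QTc, SBP and DBP expressed as change from baseline.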

A short description of data set [4]: Plasma concentration in Hartley guinea pig at 150 mg/kg, iv measured after 30 mins by LC-MS/MS analysis. The class given is ADME, organism-based, Cavia porcellus. The method in brief:
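Anesthetized guinea pigs received a 30-min iv infusion. Blood was taken at the end of infusion and centrifuged, and plasma concentration (C30min) was measured by LC-MS/MS.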

The next data set relates to Escherichia coli. Kind of data set: Antibacterial activity against Escherichia coli ATCC 25922 by CLSI based broth microdilution method. The format is functional. In short, it runs like this:
(§3)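 Broth microdilution MIC per CLSI method; E. coli ATCC 25922 and K. pneumoniae ATCC 13883.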
A general note: Broth dilution looks for growth in wells or tubes with falling amounts of substance.

Data set [5] can be described thus: Protein binding in human serum at 1 ug/ml incubated for 4 hrs by LC-MS/MS analysis. The class given is ADME, cell-free. The conditions noted are these: at 1 µg/mL, read-out: PB (converted). In short, it runs like this:
as §1

In data set [6] the test system is Klebsiella pneumoniae. Kind of data set: Antibacterial activity against Klebsiella pneumonia ATCC 13883 by CLSI based broth microdilution method. The format is functional. The method in brief: as §3
The nature of data set [7]: Inhibition of Escherichia coli LpxC using DP-3-0-(R-3-hydroxymyristoy1)-N-acetylglucosamine as substrate incubated for 120 mins by fluorescamine assay.
Data set [8] is described as follows: Cardiotoxicity in Hartley guinea pig assessed as decrease in blood pressure at 150 mg/kg, iv measured after 30 mins. The conditions noted are these: in vivo, 0.5 h. The class given is toxicity, organism-based, Cavia porcellus. The method in brief: as §2
Data set [9] concerns the target Voltage-gated inwardly rectifying potassium channel KCNH2 (Homo sapiens, UniProt Q12809). Kind of data set: Inhibition of human ERG expressed in CHO cells by whole cell Q-patch clamp assay. The format is cell-based. Background: Patch clamp records ionic current or voltage across a cell membrane.
A short description of data set [10]: Toxicity in iv dosed ICR mouse assessed as maximum tolerated dose. The class given is organism-based. The conditions noted are these: in vivo. The method in brief:
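Exploratory MTD study in male ICR mice (n = 2): a single intravenous tail-vein injection at dose levels of up to 200 mg/kg.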

The nature of data set [11]: Toxicity in iv dosed Sprague-Dawley rat assessed as maximum tolerated dose administered for 4 days. The format is organism-based. The conditions noted are these: in vivo, time 4 day. The method in brief:
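Six-week-old male and female Sprague Dawley rats received intravenous bolus doses via the tail vein for 4 days. MTD was assessed under repeated dosing.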

The test system of data set [12] is Klebsiella pneumoniae. Kind of data set: In vivo antibacterial activity against Klebsiella pneumonia ATCC BAA-2343 infected in ICR mouse assessed as reduction in bacterial burden in lung at 50 mg/kg, sc administered after 2 hrs of infection and measured after 26 hrs of infection. The class given is functional. Particulars: time 24 hrs. The method in brief:
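Female ICR mice (5 weeks) made neutropenic with cyclophosphamide ip, 150 and 100 mg/kg at days −4 and −1. Intranasal inoculation with 1.5–1.9 × 10^6 CFU. Compound in 10w/v% HP-β-CD given sc 2 h post-infection (n = 5). Lung viable counts at 2 h (control) and 26 h; mean log change versus start of therapy.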

Data set [13] in a line: Cardiotoxicity in iv dosed Hartley guinea pig assessed as increase in QT prolongation measured after 30 mins. The class given is toxicity, organism-based, Cavia porcellus. The conditions noted are these: in vivo, 0.5 h. In short, it runs like this:
as §2

Data set [14] in a line: Genotoxicity in mouse lymphoma cell. The conditions noted are these: lymphoma cell line. The format is toxicity.
A short description of data set [15]: Toxicity in iv dosed cynomolgus monkey assessed as maximum tolerated dose administered for 14 days. The format is organism-based, Macaca fascicularis. The conditions noted are these: in vivo, time 14 day. In short, it runs like this: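 Three-year-old female cynomolgus monkeys were dosed intravenously for 14 days as a 30-min infusion via the saphenous vein. MTD was assessed under repeated dosing.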

≈ marks a conversion by molar mass, not a printed value. Bounds are passed on as bounds.

Sequence of Voltage-gated inwardly rectifying potassium channel KCNH2 (Q12809 whole entry): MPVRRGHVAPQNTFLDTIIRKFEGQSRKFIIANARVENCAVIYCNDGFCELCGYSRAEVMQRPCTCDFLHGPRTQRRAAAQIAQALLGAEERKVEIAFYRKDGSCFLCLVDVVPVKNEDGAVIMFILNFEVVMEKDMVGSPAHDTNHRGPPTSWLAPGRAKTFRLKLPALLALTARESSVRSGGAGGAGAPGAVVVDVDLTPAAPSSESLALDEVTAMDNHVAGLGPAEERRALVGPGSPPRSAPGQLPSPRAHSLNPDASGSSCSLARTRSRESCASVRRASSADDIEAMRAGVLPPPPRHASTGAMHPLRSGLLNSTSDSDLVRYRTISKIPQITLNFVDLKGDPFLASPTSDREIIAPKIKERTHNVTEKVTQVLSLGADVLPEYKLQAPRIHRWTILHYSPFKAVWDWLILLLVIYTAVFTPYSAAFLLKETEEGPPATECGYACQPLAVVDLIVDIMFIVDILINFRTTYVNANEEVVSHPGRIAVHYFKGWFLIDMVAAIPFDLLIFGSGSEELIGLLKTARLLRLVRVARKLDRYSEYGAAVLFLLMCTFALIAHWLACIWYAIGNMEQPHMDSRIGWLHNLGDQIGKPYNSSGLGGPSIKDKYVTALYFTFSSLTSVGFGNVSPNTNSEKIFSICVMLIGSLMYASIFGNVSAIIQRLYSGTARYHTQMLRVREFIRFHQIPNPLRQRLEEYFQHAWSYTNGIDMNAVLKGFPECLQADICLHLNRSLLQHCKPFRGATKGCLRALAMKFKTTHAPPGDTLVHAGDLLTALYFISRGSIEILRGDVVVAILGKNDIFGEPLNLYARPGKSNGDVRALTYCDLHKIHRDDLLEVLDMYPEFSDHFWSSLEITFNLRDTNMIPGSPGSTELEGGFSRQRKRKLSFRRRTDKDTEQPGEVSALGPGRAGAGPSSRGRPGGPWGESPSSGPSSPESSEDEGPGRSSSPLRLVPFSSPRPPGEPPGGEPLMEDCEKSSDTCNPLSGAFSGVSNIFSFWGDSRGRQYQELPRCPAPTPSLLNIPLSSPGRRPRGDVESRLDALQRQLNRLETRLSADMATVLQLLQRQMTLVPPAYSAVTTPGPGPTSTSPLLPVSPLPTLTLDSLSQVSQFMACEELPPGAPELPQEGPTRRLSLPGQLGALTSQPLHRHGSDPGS

What is called MIC is the lowest concentration found to suppress growth. Broadly, the IC50 is the midpoint of a concentration-inhibition curve. A word on the MTD: it is the highest dose tested that stayed within the study's limit of toxicity. As to `C[C@H](O)c1nccn1Cc1cc(-c2ccc(C#C[C@@H]3[C@H]4CN(CCCC(=O)O)C[C@@H]34)cc2)on1`, the fraction unbound at 4 h, 1 ug/ml was 0.241 in data set [1] and 0.223 in data set [5]. Also, the “Cp(f)” value in [2] was 87.3 µg/mL. Moreover, the Activity result in data set [3] was “Non-Toxic”; in data set [8], “Non-Toxic”; in the data set on Klebsiella pneumoniae [12], -1.63 log10CFU; in data set [13] it was “Non-Toxic”; in data set [14] it was “Non-Toxic”. For the same compound, the concentration at 0.5 h in data set [4] came to 378 µg/mL. The MIC in the data set on Escherichia coli is 2 µg/mL (≈ 4.34 µM); in the data set on Klebsiella pneumoniae [6], 4 µg/mL (≈ 8.69 µM). Also, the IC50 in data set [7] was 0.101 µM; in data set [9] it was over 1000 µM. The MTD in [10] was at least 200 mg/kg. In addition, the MTD at 96 h in [11] worked out at 400 mg/kg. Further, the maximal tolerated dose (MTD) at 336 h in data set [15] is over 400 mg/kg.
